Measured values pooled from the literature.
Each line is one published result; the experiments were not run side by side.
JAK2: Tyrosine-protein kinase JAK2 (JAK2, Homo sapiens, UniProt O60674)
JAK2 JH1: Tyrosine-protein kinase JAK2, JH1 (JAK2, Homo sapiens, UniProt O60674)

SMILES | target | effect on | mode | method | concentration | quantity | value
CC(C)(C)c1cc(C=C(C#N)C#N)cc(Br)c1O | JAK2 | enzyme activity | inhibitor | – | 0.5 µM | remaining activity | 107%
COc1ncccc1-c1cnn2ccc(N3CCN(C(=O)OC(C)C)CC3)nc12 | JAK2 | binding | – | competition with immobilised ligand | 1 µM | remaining binding | 89%
Cn1cc(-c2cc(F)cc(N3CCn4c(cc5c4CCCC5)C3=O)c2CO)cc(Nc2ccc(N3CCN(C4COC4)CC3)cn2)c1=O | JAK2 | enzyme activity | inhibitor | – | 0.1 µM | inhibition | 8%
Cn1cncc1[C@](O)(COc1ccc(C#N)cc1-c1ccc(OC(F)(F)F)cc1)c1ccc(C#N)cc1 | JAK2 JH1 | cell-free assay | – | competition with immobilised ligand | 1 µM | remaining binding | 91%
Cn1cc(-c2cccc(N3CCc4c(sc5c4CC(C)(C)C5)C3=O)c2CO)cc(Nc2ccncn2)c1=O | JAK2 | enzyme activity | inhibitor | – | 1 µM | inhibition | -5%
Nc1ncc(-c2nc(N3CCOCC3)nc(N3CCOCC3)n2)c(C(F)F)n1 | JAK2 JH1 | binding | – | competition with immobilised ligand | 10 µM | remaining binding | 65%
C#Cc1n[nH]c2c(-c3cn(C(C)c4ccccn4)c(=O)[nH]c3=O)cc(F)cc12 (stereo not drawn) | JAK2 | enzyme activity | inhibitor | – | 1 µM | inhibition | -4.2%
N#CC1(c2ccccn2)CCN(Cc2cc(C(=O)O)c(=O)n3ccccc23)CC1 | JAK2 JH1 | cell-free assay | – | competition with immobilised ligand | 1 µM | remaining binding | 96%
O=c1[nH]c2ccccc2n1C1CCN(Cc2ccc(-c3[nH]c4cc5ncnc5cc4nc3-c3ccccc3)cc2)CC1 | JAK2 | cell-free assay | – | – | 0.5 µM | remaining signal | 104%
